Compound activity (PubChem)
In the library only some 2.6% were active in any assay of this set; here they are far more common.
Myeloid diff MLP: compounds promoting myeloid differentiation; ER-HoxA9 myeloid progenitors, lysozyme-GFP differentiation, flow cytometry; calls only at 10 µM; actives 1% (n = 360,000); AID 624256;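 active = normalized GFP-positive differentiation at or above the plate's own cutoff, the solvent-only control mean plus 3 SD; inconclusive = no clear call, values can overlap the other calls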;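 note: cells exposed to compound for four days before flow analysis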
Rin1 Abl inh: human Rin1-Abl interaction inhibition; TR-FRET Rin1/Abl binding, biochemical; inhibition, % at 7.35 µM; actives 0.4% (n = 360,000); AID 588664; in the data active = inhibition above about 5%, passing the limit was not always enough
Rce1 inh: yeast Ras-converting enzyme inhibition | calls only | yeast membranes, quenched prenylated peptide cleavage fluorescence | actives 0.27% (n = 290,000) | Q03530;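 active = fall in fluorescence gain of 50% or more versus controls, with final raw signal at or below 3038400; inconclusive = same 50% fall but final raw signal above 3038400; inactive = fall in fluorescence gain under 50%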;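 note: plate controls were neutral control wells for no effect and wells lacking membranes for full effect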
Target sequence (Q03530 whole entry, looked up): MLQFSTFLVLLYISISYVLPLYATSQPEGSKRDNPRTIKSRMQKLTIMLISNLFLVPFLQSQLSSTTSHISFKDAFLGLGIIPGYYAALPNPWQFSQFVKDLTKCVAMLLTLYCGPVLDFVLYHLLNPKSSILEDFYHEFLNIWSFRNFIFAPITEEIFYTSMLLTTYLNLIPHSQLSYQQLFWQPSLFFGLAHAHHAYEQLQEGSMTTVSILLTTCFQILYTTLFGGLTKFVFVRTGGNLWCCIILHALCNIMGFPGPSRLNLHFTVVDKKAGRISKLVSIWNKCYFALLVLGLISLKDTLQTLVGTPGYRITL
T cell modulator: T cell immune modulation candidate; 2C CD8+ T cell-vesicle binding, flow cytometry; hits give low values; response (vesicle binding), % at 7 µM; actives 0.068% (n = 330,000); AID 2052;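 active = response, share of CD8 T cells binding vesicles, and their 90th percentile fluorescence all below set limits, cut at about 80% in these data, passing the limit was not always enough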;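 note: values below 100% mean blocked vesicle binding to the CD8+ T cells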
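Read-out – percent CD8+ FL2 mean versus row control · System – murine 2C transgenic CD8+ T lymphocytes · Times – 1.5 h cell–vesicle binding at 37 °C, then 20 min icy labelling · Control set – naked vesicles low, QL9 vesicles with vehicle high · Detection – cytometric PE anti-B7-1 and Alexa647 anti-CD8 signals after 1% paraformaldehyde fixation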
GRK2 inh: blocks RNA aptamer binding to human GRK2 | P25098 | actives 0.59% (n = 330,000) | bead flow cytometry, FAM-aptamer displacement from GRK2 | inhibition of aptamer binding, % at 10 µM;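 active = inhibition of aptamer binding above 40%, roughly 3 SD of noise, on plates passing a quality check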;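 note: median bead fluorescence of bound FAM aptamer so fluorescent compounds give negative values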
SKN-1 block: blocks SKN-1 activity in C. elegans; inhibition, % at 21.8 µM; C. elegans VP596 Pgst-4::GFP/RFP ratio, acrylamide-induced, 24 h; actives 0.49% (n = 360,000);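 active = interference check ratio from 0.5 to 1.5 plus GFP to RFP signal ratio inhibition reaching or exceeding a fixed threshold, cut at about 30% in these data, passing the limit was not always enough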
GRK2 inh confirm: confirmation of human GRK2 inhibitors displacing RNA aptamer. aptamer displacement, % at 10 µM. actives 4% (n = 2,000). shares compounds with GRK2 inh. bead-bound GRK2, FAM-aptamer displacement, flow cytometry;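 active = aptamer displacement above 40%, near three times the noise of non-fluorescent compounds, on plates passing quality checks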;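 note: negative values mostly reflect intrinsic compound fluorescence rather than true enhancement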
Aptamer quench SP: quenches fluorescent RNA aptamer, GRK2 hit artifact; shares compounds with GRK2 inh; Carboxyfluorescein RNA aptamer on beads, flow cytometry quenching; hits give low values; fluorescence response (% of DMSO), % at 10 µM; 2,000 tested, under 10 active;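 active = compounds that quench the bead-bound fluorescent RNA probe, cutting fluorescence to under half of the solvent control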;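 note: counterscreen run without GRK2 so only probe quenching by compound is measured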
Rin1-Abl confirm: Rin1-Abl interaction inhibition confirmation. AID 602124. shares compounds with Rin1 Abl inh. actives 49% (n = 1,300). TR-FRET Rin1-Abl binding, purified proteins. inhibition, % at 7.35 µM
GFP quench: counter-screen for Rin1-Abl inhibitors: GFP fluorescence quenchers | inhibition, % at 6.75 µM | shares compounds with Rin1 Abl inh | inhibitors/quenchers counterscreen | actives 8.5% (n = 1,300);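 note: ABL1-eGFP fusion protein alone without its partner RIN1-SBP; 0% = protein with vehicle and 100% = wells lacking protein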
GFP quench DR: GFP fluorescence interference dose response. shares compounds with Rin1 Abl inh. GFP fluorescence interference/quenching counterscreen. IC50, µM. 230 tested, under 10 active. AID 602182; call rule not given here;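 note: ABL1-eGFP fusion protein alone without its RIN1 binding partner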
Myeloid diff: myeloid differentiation induction; actives 2% (n = 2,300); shares compounds with Myeloid diff MLP; calls only; ER-HoxA9 myeloid progenitors, GFP/Mac1 double-positive flow; AID 651706;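 active = share of green or green-and-red cells above 9 and 9% in run 1 or 4 and 3% in run 2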
GFP autofluor: counter-screen for myeloid differentiation promoters: compound fluorescence | fluorescence response, % (test concentration not listed) | actives 7.4% (n = 2,300) | ER-HoxA9 myeloid progenitors, no estrogen, GFP autofluorescence flow cytometry; vehicle wells 0%, positive control 100% | shares compounds with Myeloid diff MLP;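 active = over 5% cells positive for green fluorescent reporter, or over 2% positive for both it and APC stain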;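 note: range taken on the double positive population between DMSO and positive control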
* marks the source's active call; other numbers are inactive results; i = inactive; ? = inconclusive; . = not tested or not shown; + = active, no number. Cut-off read from the data, not from the text of the source, unless noted: active = inhibition above about 6.5%; inactive = the rest.

SMILES | Myeloid diff MLP | Rin1 Abl inh | Rce1 inh | T cell modulator | GRK2 inh | SKN-1 block | Rin1-Abl confirm | GFP quench | others
Cc1c(NC(=O)c2ccc(Cl)s2)c(=O)n(-c2ccccc2)n1C | i | 6.2* | i | 381.6 | 0.0 | -7.9 | -1.7 | 0.8
COc1ccc(NC(=S)N(CCCN2CCCC2)Cc2cccn2Cc2ccc(Cl)cc2)cc1Cl | i | -4.1 | i | 281.7 | 0.0 | -7.2 | . | .
O=C(NC1CC1)c1cccc(NC(=O)c2cnn(-c3ccccc3)n2)c1 | + | 1.7 | . | 560.3 | 4.0 | 9.4 | . | . | GRK2 inh confirm=-0.7;Aptamer quench SP=94.2;Myeloid diff=i;GFP autofluor=4.5
O=C(NCCO)c1ccc2nc(-c3ccco3)c(-c3ccco3)nc2c1 | i | 10.0* | i | 186.2 | 7.0 | 22.3 | 3.9 | 13.5*
CCOc1ccc2nc(NC(=O)C3CCN(C(=O)c4ccco4)CC3)sc2c1 | i | 8.0* | i | 223.7 | 3.0 | -0.4 | 3.4 | -3.4
Cc1ccc(NC2C(=O)NC(=O)NC2=O)cc1 | i | 17.0* | . | . | . | -6.7 | 15.8* | -0.6
CCN(CC)CCCNC(=O)c1ccc2c(SCC(=O)O)c3c(nc2c1)CCC3 | . | . | i | 0.0 | 0.0 | . | . | .
CC1(C)NC(=O)N(CCCCOc2ccc(Cl)cc2)C1=O | i | 1.3 | i | 442.1 | 70.0* | 8.4 | . | . | GRK2 inh confirm=-2.9;Aptamer quench SP=97.3;Myeloid diff=i;GFP autofluor=0.0
Nc1cccc(C#Cc2ccc3c(c2)C(=O)/C(=C/c2ccsc2)O3)c1 | i | -2.9 | . | 207.6 | 0.0 | 15.2 | . | . | Myeloid diff=i;GFP autofluor=0.0
Cc1cc(S(=O)(=O)N(Cc2ccccc2F)C2CC2)ccc1-n1cnnn1 | i | 1.9 | i | 277.7 | 0.0 | 10.7 | . | . | Myeloid diff=i;GFP autofluor=0.3
Cc1ccc(NC(=S)N(CCCN2CCCC2)Cc2cccn2Cc2ccc(Cl)cc2)cc1C | i | -2.6 | i | 138.6 | 0.0 | 9.7 | . | .
COc1ccc(C(=O)COC(=O)c2cnc(C)cn2)cc1OC | i | -0.8 | . | 366.9 | 4.0 | 3.5 | . | . | Myeloid diff=i;GFP autofluor=0.0
O=C(Nc1ccc(O)cc1C(=O)O)c1cccc(Br)c1 | i | 15.6* | i | 32.9 | 0.0 | -13.6 | 23.5* | -1.4 | GFP quench DR=>67.5
CC(C)(C)[C@H]1C=C(C(=O)N2CCN(Cc3ccccc3)CC2)O[C@@H](OCCCCO)C1 | i | 15.7* | i | 154.2 | 1.0 | -5.2 | 3.7 | -0.1
Cc1cccc(OCc2nnc3n2CCCCC3)c1 | i | 8.0* | . | 482.5 | 2.0 | -0.5 | -2.4 | -1.9
CC(=O)N1N=C(c2ccc(Cl)cc2)OC1c1ccc(C(C)C)cc1 (centres undefined) | i | -1.3 | i | 523.7 | 0.0 | 20.8 | . | . | Myeloid diff=i;GFP autofluor=1.2
CCOc1ccc(C(C(=O)NCC2CCCO2)N(C(=O)c2snc(C(N)=O)c2N)c2ccc3c(c2)OCCO3)cc1 (centres undefined) | i | 16.0* | i | 322.9 | 1.0 | 9.3 | 23.1* | -0.1
COc1ccccc1CNC(=O)C1CCCN(S(=O)(=O)c2ccc3c(c2)C(C)(C)C(=O)N3C)C1 (centres undefined) | i | -1.8 | i | 920.7 | 0.0 | 5.1 | . | . | GRK2 inh confirm=1.0;Aptamer quench SP=96.3;Myeloid diff=i;GFP autofluor=0.0
CCc1nnc(NC(=O)CSc2nnc(CNC(=O)c3cc(OC)c(OC)c(OC)c3)o2)s1 | i | 8.2* | i | 94.7 | 0.0 | 3.1 | -1.3 | 0.1
O=C(CN1C(=O)NC2(CCCC2)C1=O)NCc1ccccc1 | i | 0.4 | . | 292.7 | 4.0 | 8.3 | . | .
CCC(C)Nc1nc2c(c(=O)[nH]c(=O)n2C)n1CCC(C)C (centres undefined) | + | 1.1 | i | 408.0 | 52.0* | 3.0 | . | . | GRK2 inh confirm=0.2;Aptamer quench SP=101.3;Myeloid diff=i;GFP autofluor=0.8
COc1ccc(C(=O)N2CCc3cc(OC)c(OC)cc3C2c2ccc(OC)c(OC)c2)cc1 (centres undefined) | i | 0.6 | i | 175.5 | 2.0 | -13.0 | . | . | Myeloid diff=i;GFP autofluor=0.0
Cc1cc(C)n2nc(C(=O)OCC(=O)Nc3ccc(C)c(F)c3)nc2n1 | i | -1.4 | . | 264.0 | 0.0 | -11.2 | . | . | Myeloid diff=i;GFP autofluor=0.3
CCOc1ccccc1N(C(=O)c1snc(C(N)=O)c1N)C(C(=O)NCc1ccccc1)c1ccc(O)cc1 (centres undefined) | i | 14.6* | i | . | . | 9.5 | 26.5* | 1.2 | GFP quench DR=>67.5
Cc1cc(=O)oc2c(C)c(OCC(=O)N3CCN(C(=O)C4COc5ccccc5O4)CC3)ccc12 (centres undefined) | i | 10.0* | i | 197.4 | 3.0 | 3.1 | 5.6 | -2.4
SMILES | Myeloid diff MLP | Rin1 Abl inh | Rce1 inh | T cell modulator | GRK2 inh | SKN-1 block | Rin1-Abl confirm | GFP quench | others
CCc1cc(C(=O)c2ccccc2OC)c(N)s1 | i | 3.7 | i | 173.1 | 0.0 | -8.5 | . | . | Myeloid diff=i;GFP autofluor=0.5
CC(=O)NN1C(=O)/C(=C/c2ccc(Br)o2)SC1=S | i | 6.5* | i | 541.0 | 6.0 | -2.2 | -2.1 | 0.1
CCCN(C(=O)C1CCCN(c2ncnc3c2nc2n3CCCCC2)C1)c1ccc(F)cc1 (centres undefined) | i | 8.5* | i | 197.1 | 0.0 | 3.1 | -1.5 | -0.5
C#CC[N+](C)(C)CCCCCCCC | i | 5.1 | i | 88.5 | 0.0 | -0.6 | . | . | Myeloid diff=i;GFP autofluor=0.0
O=[N+]([O-])c1cccc(/C=C/c2ccc3cccc(O)c3n2)c1 | i | 0.6 | i | 292.7 | 1.0 | 14.3 | . | .
Nc1cccn2c(-c3ccc(Cl)cc3)cnc12 | + | 2.1 | i | 110.6 | 19.0 | 15.0 | . | . | GRK2 inh confirm=-1.1;Aptamer quench SP=98.9;Myeloid diff=i;GFP autofluor=0.0
Cc1ccc(C)c(S(=O)(=O)Nc2ccc(C(=O)N3CCCCC3)cc2)c1 | i | 1.6 | . | 216.2 | 2.0 | -7.0 | . | .
CCCCC(O)(CCCC)C(=O)N/N=C(\C)c1ccc(Cl)cc1 | i | -2.3 | i | 414.0 | 0.0 | -3.8 | . | . | Myeloid diff=i;GFP autofluor=0.0
C[C@H]1CN([C@@H](C)CO)C(=O)CCCn2nncc2CO[C@H]1CN(C)S(=O)(=O)c1ccc2c(c1)OCCCO2 | i | 2.2 | . | . | . | -3.4 | . | . | Myeloid diff=i;GFP autofluor=0.0
Cc1cccc(C)c1-n1c(C)nn(-c2ncc(C(F)(F)F)cc2Cl)c1=O | i | 3.0 | i | 575.3 | 90.0* | 8.7 | . | . | GRK2 inh confirm=1.6;Aptamer quench SP=95.7;Myeloid diff=i;GFP autofluor=0.2
